According to ChEMBL document CHEMBL2040713, “Finger-loop inhibitors of the HCV NS5b polymerase. Part 1: Discovery and optimization of novel 1,6- and 2,6-macrocyclic indole series” (Bioorg Med Chem Lett, 2012):

Columns and labels:
[1] = Drug metabolism in human liver microsomes at 5 uM after 15 mins; assay type: ADME, Microsome; settings: read-out: Drug metabolism
[2] = Drug metabolism in rat liver microsomes at 5 uM after 15 mins; assay type: ADME, Microsome; settings: read-out: Drug metabolism
Hepatitis C virus = test: Antiviral activity against HCV infected in human […] cells assessed as inhibition of viral RNA replication; assay type: functional, organism-based, Hepacivirus hominis
Method in brief: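 Replicon assay: subgenomic HCV RNA replication in Huh-7 cells carrying a bicistronic expression construct. Inhibition expressed as EC50.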

[3] = Inhibition of purified HCV NS5B Cdelta21 polymerase; design: species or system Hepacivirus hominis
[4] = Efflux ratio of compound permeability in human Caco2 cells; assay type: ADME, cell-based; settings: Caco-2
[5] = Apparent permeability from apical to basolateral side of human Caco2 cells; assay type: ADME, cell-based; settings: Caco-2
[6] = Ratio of drug level in liver to plasma in Sprague-Dawley rat at 2 mg/kg, iv and 10 mg/kg, po after 7 hrs; assay type: ADME, organism-based
Method in brief: (§1)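 Sprague–Dawley rats given 2 mg/kg iv in PEG400/saline (70:30) or 10 mg/kg po in PEG400 with 2% Vitamin E TPGS. Liver concentration (ng/g) measured 7 h post dose. Liver-to-plasma ratio taken at the same time.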

[7] = Volume of distribution at steady state in Sprague-Dawley rat at 2 mg/kg, iv and 10 mg/kg, po; assay type: ADME, organism-based; settings: in vivo, read-out: Vdss
Method in brief: (§2)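 Sprague–Dawley rats, single dose. IV arm at 2 mg/kg in PEG400/saline (70:30), with plasma kinetics determined. Oral arm at 10 mg/kg in PEG400 containing 2% Vitamin E TPGS, compared against the iv data.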

[8] = Clearance in Sprague-Dawley rat at 2 mg/kg, iv and 10 mg/kg, po; assay type: ADME, organism-based; settings: in vivo; method in brief: as §2
[9] = Drug level in Sprague-Dawley rat liver at 2 mg/kg, iv and 10 mg/kg, po after 7 hrs; assay type: ADME, organism-based; settings: read-out: Drug uptake; method in brief: as §1
[10] = Oral bioavailability in Sprague-Dawley rat at 10 mg/kg; assay type: ADME, organism-based; settings: in vivo; method in brief: as §2
[11] = Half life in Sprague-Dawley rat at 2 mg/kg, iv and 10 mg/kg, po; assay type: ADME, organism-based; settings: in vivo; method in brief: as §2
Liver microsomes = test: Metabolic stability in human liver microsomes assessed as glutathione conjugates formation at 40 uM in presence of glutathione; assay type: ADME, Microsome
Method in brief: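 Human liver microsomes (1 mg/mL protein) in 100 mM KPi, pH 7.4, with 5 mM MgCl2, 1 mM EDTA and 2 mM NADPH. Trapping agent was 2 mM GSH, or a GSH/stable-label GSH mix (1 mM/1 mM). Compound at 40 µM final, added from a 20 mM stock. Read-out was glutathione conjugate formation.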

SMILES	metabolised at 0.25 h, 5 µM [1] [%]	metabolised at 0.25 h, 5 µM [2] [%]	EC50 (Hepatitis C virus) [nM]	IC50 [3] [nM]	other results
O=C1Cn2c(-c3ccoc3)c(C3CCCCC3)c3ccc(cc32)C(=O)NS(=O)(=O)C/C=C/CCN1	–	–	7500	–	efflux ratio [4]: > 25; Papp A→B [5]: < 1 ×10⁻⁶ cm/s
COc1ccc(-c2c(C3CCCCC3)c3ccc4cc3n2CC(=O)NN(C)CCN2CCN(CC2)S(=O)(=O)NC4=O)cc1	–	–	3500	–	–
CN1CCCCNC(=O)COc2ccccc2-c2c(C3CCCCC3)c3ccc(cc3n2C)C(=O)NS1(=O)=O	–	–	7560	1900	–
CN1CCOCCN(C)S(=O)(=O)NC(=O)c2ccc3c(C4CCCCC4)c(n(C4CCCC4)c3c2)-c2ccccc2OCC1=O	74	40	15700	1490	–
O=C1Cn2c(-c3ccoc3)c(C3CCCCC3)c3ccc(cc32)C(=O)NCCCCCCN1	> 95	> 95	4300	9500	–
CC(C)n1c2c(C3CCCCC3)c3ccc(cc31)C(=O)NS(=O)(=O)N(C)CCOCCN(C)C(=O)COc1ccccc1-2	64	35	11900	1660	–
O=C1Cn2c(-c3ccoc3)c(C3CCCCC3)c3ccc(cc32)C(=O)NCC/C=C/CCCN1	> 95	> 95	2600	–	–
COc1ccc(-c2c(C3CCCCC3)c3ccc4cc3n2CC(=O)NCCCCN(C)S(=O)(=O)NC4=O)cc1	–	–	1760	180	–
COc1ccc(-c2c(C3CCCCC3)c3ccc4cc3n2CC(=O)NCCN(C)CCNS(=O)(=O)NC4=O)cc1	–	–	3470	440	–
CN1CCN2CCN(CC2)C(=O)COc2ccccc2-c2c(C3CCCCC3)c3ccc(cc3n2C)C(=O)NS1(=O)=O	56	35	240	140	–
O=C1Cn2c(-c3ccoc3)c(C3CCCCC3)c3ccc(cc32)C(=O)NCC/C=C/CCN1	> 95	> 95	3400	2200	–

Continued, in another order:

metabolised at 0.25 h, 5 µM [1] [%]	metabolised at 0.25 h, 5 µM [2] [%]	EC50 (Hepatitis C virus) [nM]	IC50 [3] [nM]	SMILES	other results
81	58	460	110	CN1CCCCCNC(=O)COc2cc(F)ccc2-c2c(C3CCCCC3)c3ccc(cc3n2C)C(=O)NS1(=O)=O	–
–	–	430	–	CN1CCCCCNC(=O)Cn2c(-c3ccccc3)c(C3CCCCC3)c3ccc(cc32)C(=O)NS1(=O)=O	–
59	56	680	88	CN1CCCCCNC(=O)COc2ccc(F)cc2-c2c(C3CCCCC3)c3ccc(cc3n2C)C(=O)NS1(=O)=O	–
–	–	530	–	CN1CCCCN(C)S(=O)(=O)NC(=O)c2ccc3c(C4CCCCC4)c(-c4ccc(Cl)cc4)n(c3c2)CC1=O	–
–	–	350	–	COc1ccc(-c2c(C3CCCCC3)c3ccc4cc3n2CC(=O)NCCCCCN(C)S(=O)(=O)NC4=O)cc1	–
–	–	590	190	CN1CCCCCNC(=O)Cn2c(-c3ccc(Cl)cc3)c(C3CCCCC3)c3ccc(cc32)C(=O)NS1(=O)=O	–
71	44	180	33	CN1CCCCCNC(=O)COc2ccccc2-c2c(C3CCCCC3)c3ccc(cc3n2C)C(=O)NS1(=O)=O	–
–	–	720	–	CN1C/C=C/CCNC(=O)Cn2c(-c3ccoc3)c(C3CCCCC3)c3ccc(cc32)C(=O)NS1(=O)=O	–
92	60	310	97	CN1CCCCN(C)S(=O)(=O)NC(=O)c2ccc3c(C4CCCCC4)c(n(C)c3c2)-c2ccccc2OCC1=O	Kp at 7 h [6]: 99; Vd [7]: 2.6 L/kg; clearance [8]: 128 mL/min/kg; concentration at 7 h [9]: 1520 ng/g; bioavailability [10]: 9%; half-life [11]: 18 min
65	50	190	110	CN1CCOCCN(C)S(=O)(=O)NC(=O)c2ccc3c(C4CCCCC4)c(n(C)c3c2)-c2ccccc2OCC1=O	Kp at 7 h [6]: 64; Vd [7]: 7 L/kg; Stability (Liver microsomes): Stable; clearance [8]: 115 mL/min/kg; concentration at 7 h [9]: 1720 ng/g; bioavailability [10]: 14%; half-life [11]: 60 min
67	63	790	–	CN1CCCCCNC(=O)Cn2c(-c3ccoc3)c(C3CCCCC3)c3ccc(cc32)C(=O)NS1(=O)=O	Kp at 7 h [6]: 150; Vd [7]: 2.4 L/kg; clearance [8]: 123 mL/min/kg; concentration at 7 h [9]: 3740 ng/g; bioavailability [10]: 40%; half-life [11]: 24 min
96	64	170	54	COc1ccc2c(c1)OCC(=O)N(C)CCCCN(C)S(=O)(=O)NC(=O)c1ccc3c(C4CCCCC4)c-2n(C)c3c1	–
–	–	1580	110	CN1CCCCNC(=O)Cn2c(-c3ccoc3)c(C3CCCCC3)c3ccc(cc32)C(=O)NS1(=O)=O	–
69	52	150	56	COc1ccc2c(c1)OCC(=O)N(C)CCOCCN(C)S(=O)(=O)NC(=O)c1ccc3c(C4CCCCC4)c-2n(C)c3c1	–
